Source: publication PMC5854750 (European Journal of Drug Metabolism and Pharmacokinetics, 2017)

Experiments:
healthy male volunteers [1] = assay: Single-rising dose; type: in vivo, human
[2] = SRD component: plasma and urine pharmacokinetics; type: in vivo, human
[3] = Bioavailability/food effect; type: in vivo; conditions: male, human, plasma, oral, 25 mg, Median t max
Outline: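 Healthy men (18–45 y, BMI 18.5–29.9 kg/m2) in a randomised crossover received single oral 25 mg doses as tablet fasted, tablet after a high-fat, high-calorie meal, or 5-mg/mL solution fasted. Washout was at least 14 days, and PK sampling ran to Day 9 per period. Plasma was assayed by validated LC-MS/MS over 1.00–1000 nM (linear calibration, 1/x² weighting, QC in K3-EDTA plasma). Adjusted gMean ratios are reported with 90% CI.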

healthy male volunteers [4] = assay: BA/FE component: safety and tolerability; type: in vivo, human; conditions: Part 2 (BA/FE), 25 mg, six of 11 subjects
Outline: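 Open-label, randomised three-way crossover in 12 healthy men (18–45 y, BMI 18.5–29.9 kg/m2). Each received single oral 25 mg doses: tablet fasted, tablet after a standardised high-fat, high-calorie meal, and 5-mg/mL solution fasted, in one of six sequences. Washout between periods was at least 14 days. Safety was monitored to Day 9 of each period, with spontaneous AEs recorded by onset, end time and intensity.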

[5] = cited from earlier work

In the case of C[C@@H](Oc1ccc(S(C)(=O)=O)cc1C(=O)N1C[C@@H]2C[C@]2(c2cc(C(F)(F)F)on2)C1)C(F)(F)F [BI 425809], the “Subjects with at least one AE assessed as related to treatment” value (from here on “Subjects with at least one AE assessed”) (healthy male volunteers [1]; Part 1 (SRD), 27 of 72 subjects (includes placebo subjects)) is reported as 37.5%, the “Changes from baseline of QTcF interval, QT interval or heart rate vs placebo” value (healthy male volunteers [1]; Part 1, any of the doses tested) is reported as “no statistically relevant differences” and the “Colour discrimination and visual acuity tests” value (healthy male volunteers [1]; SRD) is reported as “no changes from baseline”. The “Incidence of AEs” value (healthy male volunteers [1]; SRD, 0.5-mg group) was 16.7%, the “Incidence of AEs” value (healthy male volunteers [1]; SRD, 150-mg group) was 100% and the “Subjects with eye disorder AE (photopsia, blurred vision or chromatopsia)” value (healthy male volunteers [1]; SRD, 150-mg group, n = 6) was “all six subjects”. The “Subjects with at least one AE” value (healthy male volunteers [1]; SRD, all BI 425809 doses 0.5–150 mg, 34/54 subjects) was 63.0%, the “Bond–Lader VAS scores of other items (calmness, contentment, external and internal perception)” value (healthy male volunteers [1]; SRD, dose levels of 100 and 150 mg) was “increased” and the “Bond and Lader VAS and Bowdle VAS scores for subjective feelings of sedation” value (healthy male volunteers [1]; SRD, doses of 10 mg and greater) was “increase”. For the same compound, the “Subjects with abnormalities on the Amsler grid test” value (healthy male volunteers [1]; SRD, one each at 25 and 100 mg) was “two subjects”, the Maximally tolerated dose (healthy male volunteers [1]; SRD, single oral dose, escalation terminated owing to dose-limiting AEs) was 150 mg and the ECG findings (healthy male volunteers [1]; both parts) was “No clinically relevant abnormal findings”. The Neurological examination findings (healthy male volunteers [1]; both parts) was “No clinically relevant abnormal findings”, the “Subjects with at least one AE assessed” value (healthy male volunteers [1]; both parts, 33/83 subjects (includes placebo subjects)) was 39.8% and the “Changes in laboratory parameters, hormone levels, haematology or vital signs” value (healthy male volunteers [1]; either part of the study) was “no clinically relevant changes”. For the same compound, the “Time to disappearance of headache” value (healthy male volunteers [1]; first day of dosing) was at most 12 h, the Tolerability (healthy male volunteers [1]; single dose, anticipated therapeutic dose range of 5–25 mg) was “generally well-tolerated” and the Fractional renal excretion ([2]; SRD, similar across all dose groups) was 5%. The Tmax ([2]; male, human, plasma, oral) was about 0.75 h, the half-life ([2]; male, human, plasma, oral) was 32.5 to 47 h and the Tmax ([3]; 25-mg solution, fasted) was 0.875 h. The Tmax ([3]; 25-mg tablet, fasted) was 4 h, the Tmax ([3]; 25-mg tablet, fed) was 1.77 h and the “Subjects with at least one AE assessed” value (healthy male volunteers [4]) was 54.5%. For the same compound, the “Biopharmaceutics Classification System class” value [5] was “Class II” and the Permeability [5] was “high”.
